From ChEMBL document CHEMBL2311493, “Focused pseudostatic hydrazone libraries screened by mass spectrometry binding assay: optimizing affinities toward γ-aminobutyric acid transporter 1” (J Med Chem, 2013)

Experiments:
[1] = molecular target: T1, Sodium- and chloride-dependent GABA transporter 1 (Mus musculus, UniProt P31648); assay: Binding affinity to mouse GAT1 expressed in HEK293 cells membranes using LC-ESI-MS/MS analysis by [2H10]NO711 binding inhibition assay; type: cell membranes
How it was run: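 Full competition with NO711 marker (20 nM) on mGAT1 HEK293 membranes in pH 7.1 phosphate buffer containing 1 M NaCl. Eight competitor concentrations, triplicate points. Bound marker was quantified by LC-ESI-MS/MS. Specific binding is total minus nonspecific. IC50 came from a one-site nonlinear fit and was converted to Ki by Cheng–Prusoff. pKi is mean ± SEM of at least three experiments.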

[2] = molecular target: Sodium- and chloride-dependent GABA transporter 1 (Mus musculus) (UniProt P31648); assay: Binding affinity to mouse GAT1 expressed in HEK293 cells membranes assessed as remaining [2H10]NO711 binding level at 10 uM using LC-ESI-MS/MS analysis by [2H10]NO711 binding inhibition assay; type: cell membranes
How it was run: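 Membranes from HEK293 cells stably expressing mGAT1, ~0.1 mg/mL protein, in pH 7.1 phosphate buffer with 1 M NaCl and 1% DMSO final. A single aldehyde (10 μM) and hydrazine 10 (100 μM) were incubated 4 h at 37 °C with the target to form the hydrazone. NO711 marker (20 nM) was then added for 40 min. Bound marker was recovered by filtration, 1 M NaCl washes and MeOH elution, then quantified by LC-ESI-MS/MS against [²H₁₀]NO711 internal standard. Result is % remaining specific binding, n = 4.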

[3] = molecular target: T1, Sodium- and chloride-dependent GABA transporter 1; assay: Inhibition of [3H]GABA uptake at mouse GAT1 expressed in HEK293 cells after 25 mins by scintillation counting analysis; type: cell-based

SMILES | Ki [1] | Activity [2] | IC50 ([3]; read-out: pIC50 (converted)) | also measured
O=C(O)C1CCCN(CCN/N=C/c2ccccc2-c2c(F)cccc2F)C1 (stereo not given) | 131 nM | < 5% | 998 nM | 
O=C(O)C1CCCN(CCN/N=C/c2ccccc2-c2ccc(Cl)cc2)C1 (stereo not given) | 173 nM | < 5% | 973 nM | 
O=C(O)C1CCCN(CCN/N=C/c2cc(F)ccc2-c2ccccc2)C1 (stereo not given) |  | 13% |  | 
O=Cc1ccccc1-c1ccc(Cl)cc1 |  | 79% |  | 
O=C(O)C1CCCN(CCN/N=C/c2ccccc2-c2ccccc2)C1 (stereo not given) | 652 nM | < 5% | 4920 nM | 
O=Cc1ccccc1-c1cc(F)ccc1F |  | 81% |  | 
O=C(O)C1CCCN(CCC=C(c2ccccc2)c2ccccc2)C1 (stereo not given) |  |  |  | IC50 ([3]; read-out: IC50): 130 nM
O=Cc1c(F)cccc1-c1ccccc1 |  | 85% |  | 
O=Cc1ccccc1-c1ccc(F)cc1Cl |  | 81% |  | 
O=C(O)C1CCCN(CCN/N=C/c2ccccc2-c2cccs2)C1 (stereo not given) | 590 nM | 8.2% | 2870 nM | 
O=Cc1cccc(-c2ccccc2)c1 |  | 88% |  | 
O=Cc1ccccc1-c1ccccc1-c1ccccc1 |  | 81% |  | 
O=C(O)C1CCCN(CCN/N=C/c2ccccc2-c2ccc(-c3ccccc3)cc2)C1 (stereo not given) |  | > 10% |  | 
O=C(O)C1CCCN(CCN/N=C/c2cccc(-c3ccccc3)c2)C1 (stereo not given) |  | > 10% |  | 
O=C(O)C1CCCN(CCN/N=C/c2ccccc2-c2cccc(-c3ccccc3)c2)C1 (stereo not given) |  | > 10% |  | 
Cc1ccc(-c2ccccc2/C=N/NCCN2CCCC(C(=O)O)C2)c(C)c1 (stereo not given) | 73.3 nM | < 5% | 836 nM | 
Cc1cccc(-c2ccccc2C=O)c1 |  | 91% |  | 
O=Cc1ccccc1-c1c(F)cc(F)cc1F |  | 35% |  | IC50 [1]: 10000 nM
O=Cc1cc(F)ccc1-c1ccccc1 |  | 85% |  | 
O=C(O)C1CCCN(CCN/N=C/c2ccccc2-c2cccc(Cl)c2)C1 (stereo not given) |  | > 10% |  | 
COc1ccc(-c2ccccc2/C=N/NCCN2CCCC(C(=O)O)C2)cc1 (stereo not given) |  | > 10% |  | 
Cc1ccc(-c2ccccc2C=O)cc1 |  | 91% |  | 

SMILES | Ki [1] | Activity [2] | IC50 ([3]; read-out: pIC50 (converted)) | also measured
O=Cc1ccccc1-c1c(F)cccc1F |  | 35% |  | 
O=Cc1ccccc1-c1ccccc1F |  | 82% |  | 
O=C(O)C1CCCN(CCN/N=C/c2ccccc2-c2ccc(C(F)(F)F)cc2C(F)(F)F)C1 (stereo not given) | 170 nM | < 5% | 2820 nM | 
O=C(O)[C@@H]1CCCN(CCOCCc2ccccc2-c2ccccc2)C1 |  |  |  | IC50 ([3]; read-out: IC50): 111 nM
O=Cc1ccccc1-c1ccc(F)cc1F |  | 81% |  | 
COc1cccc(F)c1-c1ccccc1C=O |  | 88% |  | 
O=C(O)C1=CCCNC1 [GUVACINE] |  |  |  | IC50 ([3]; read-out: IC50): 14000 nM
O=Cc1cc(F)ccc1-c1ccc(Cl)cc1 |  | 81% |  | 
COc1cc(F)ccc1-c1ccccc1/C=N/NCCN1CCCC(C(=O)O)C1 (stereo not given) | 760 nM | < 5% | 7350 nM | 
O=C(O)C1CCCN(CCN/N=C/c2cc(F)ccc2-c2ccccc2F)C1 (stereo not given) | 264 nM | < 5% | 1730 nM | 
O=C(O)C1=CCCN(CCON=C(c2ccccc2)c2ccccc2)C1 |  | < 5% |  | IC50 [1]: ≤ 530 nM; IC50 ([3]; read-out: IC50): 40 nM
O=C(O)C1CCCN(CCN/N=C/c2ccccc2-c2cccc(F)c2)C1 (stereo not given) |  | 16% |  | 
O=C(O)C1CCCN(CCN/N=C/c2cc(F)ccc2-c2ccc(Cl)cc2)C1 (stereo not given) | 234 nM | < 5% | 1960 nM | 
Cc1cccc(-c2ccccc2/C=N/NCCN2CCCC(C(=O)O)C2)c1 (stereo not given) |  | > 10% |  | 
O=C(O)C1CCCN(CCN/N=C/c2ccccc2-c2ccc(Cl)cc2F)C1 (stereo not given) | 24.7 nM | < 5% | 126 nM | 
O=C(O)C1CCCN(CCN/N=C/c2ccccc2-c2ccc(F)cc2Cl)C1 (stereo not given) | 14.6 nM | < 5% | 292 nM | 
Cc1ccc(-c2ccccc2/C=N/NCCN2CCCC(C(=O)O)C2)cc1 (stereo not given) | 473 nM | 10% | 3400 nM | 
O=Cc1ccccc1-c1ccc(Cl)cc1F |  | 85% |  | 
Cc1ccccc1-c1ccccc1C=O |  | 81% |  | 
O=Cc1cc(F)ccc1-c1ccccc1Cl |  | 35% |  | 
O=Cc1ccccc1-c1cccc(-c2ccccc2)c1 |  | 81% |  | 
O=Cc1ccccc1-c1ccc(C(F)(F)F)cc1C(F)(F)F |  | 81% |  | 

SMILES | Ki [1] | Activity [2] | IC50 ([3]; read-out: pIC50 (converted)) | also measured
O=C(O)C1CCCN(CCN/N=C/c2ccccc2-c2cc(F)cc(F)c2)C1 (stereo not given) |  | > 10% |  | 
O=Cc1ccccc1-c1cc(F)cc(F)c1 |  | 81% |  | 
COc1ccccc1-c1ccccc1C=O |  | 79% |  | 
O=Cc1ccccc1-c1cccc(F)c1 |  | 82% |  | 
O=C(O)C1CCCN(CCC/C=C/c2ccccc2-c2ccc(F)cc2Cl)C1 (stereo not given) | 313 nM |  | 3990 nM | 
O=C(O)C1CCCN(CCC/C=C/c2ccccc2-c2ccccc2F)C1 (stereo not given) | 647 nM |  | 3330 nM | 
O=C(O)C1CCCN(CCN/N=C/c2ccccc2-c2ccc(F)c(F)c2)C1 (stereo not given) | 625 nM | < 5% | 3320 nM | 
O=C(O)C1CCCN(CCN/N=C/c2ccccc2-c2cccc(F)c2F)C1 (stereo not given) | 204 nM | < 5% | 1500 nM | 
O=Cc1cc(F)ccc1-c1ccccc1F |  | 35% |  | 
O=C(O)C1CCCN(CCN/N=C/c2ccccc2-c2ccccc2F)C1 (stereo not given) | 122 nM | < 5% | 528 nM | 
O=C(O)C1CCCN(CCN/N=C/c2ccccc2-c2ccccc2Cl)C1 (stereo not given) | 65.5 nM | < 5% | 479 nM | 
COc1cccc(-c2ccccc2/C=N/NCCN2CCCC(C(=O)O)C2)c1 (stereo not given) |  | > 10% |  | 
O=C(O)C1CCCN(CCC/C=C/c2ccccc2-c2ccc(Cl)cc2Cl)C1 (stereo not given) | 117 nM |  | 769 nM | 
O=C(O)[C@@H]1CCCN(CCOCCC(c2ccccc2)c2ccccc2)C1 |  |  |  | IC50 ([3]; read-out: IC50): 55 nM
COc1ccccc1-c1ccccc1/C=N/NCCN1CCCC(C(=O)O)C1 (stereo not given) |  | 19% |  | 
O=C(O)C1CCCN(CCC/C=C/c2ccccc2-c2ccccc2Cl)C1 (stereo not given) | 834 nM |  | 3560 nM | 
O=C(O)C1CCCN(CCN/N=C/c2ccccc2-c2ccc(F)cc2F)C1 (stereo not given) | 35.6 nM | < 5% | 129 nM | 
O=Cc1ccccc1-c1ccc(F)cc1 |  | 82% |  | 
COc1ccc(F)cc1-c1ccccc1/C=N/NCCN1CCCC(C(=O)O)C1 (stereo not given) |  | > 10% |  | 
O=Cc1ccccc1-c1ccc(-c2ccccc2)cc1 |  | 81% |  | 
O=Cc1ccccc1-c1ccc(Cl)cc1Cl |  | 85% |  | 
O=Cc1ccccc1-c1cccc(F)c1F |  | 81% |  | 

SMILES | Ki [1] | Activity [2] | IC50 ([3]; read-out: pIC50 (converted)) | also measured
O=C(O)C1CCCN(CCN/N=C/c2ccccc2-c2c(F)cc(F)cc2F)C1 (stereo not given) | 30.6 nM | < 5% | 255 nM | 
O=Cc1ccccc1-c1ccccc1Cl |  | 79% |  | 
COc1ccc(F)cc1-c1ccccc1C=O |  | 88% |  | 
COc1ccc(-c2ccccc2C=O)cc1 |  | 91% |  | 
O=C(O)C1CCCN(CCN/N=C/c2cc(F)ccc2-c2ccccc2Cl)C1 (stereo not given) | 104 nM | < 5% | 1230 nM | 
COc1cccc(F)c1-c1ccccc1/C=N/NCCN1CCCC(C(=O)O)C1 (stereo not given) | 443 nM | < 5% | 2250 nM | 
O=C(O)C1CCCN(CCN/N=C/c2ccccc2-c2ccc(F)cc2)C1 (stereo not given) | 284 nM | < 5% | 1790 nM | 
Cc1ccc(-c2ccccc2C=O)c(C)c1 |  | 81% |  | 
O=C(O)[C@@H]1CCCN(CCO/N=C(\Cc2ccccc2F)c2ccccc2F)C1 |  |  |  | IC50 ([3]; read-out: IC50): 80 nM
O=Cc1ccccc1-c1ccc(F)c(F)c1 |  | 82% |  | 
Cc1ccsc1C(=CCCN1CCC[C@@H](C(=O)O)C1)c1sccc1C [TIAGABINE] |  |  |  | IC50 ([3]; read-out: IC50): 70 nM
O=C(O)C1CCCN(CCN/N=C/c2c(F)cccc2-c2ccccc2)C1 (stereo not given) |  | > 10% |  | 
O=Cc1ccccc1-c1cccc(Cl)c1 |  | 79% |  | 
COc1cc(F)ccc1-c1ccccc1C=O |  | 88% |  | 
O=C(O)C1CCCN(CCN/N=C/c2ccccc2-c2ccc(Cl)cc2Cl)C1 (stereo not given) | 8.05 nM | < 5% | 61.2 nM | 
O=C(O)C1CCCN(CCC/C=C/c2ccccc2-c2ccc(F)cc2F)C1 (stereo not given) | 592 nM |  | 2840 nM | 
O=C(O)C1CCCN(CCN/N=C/c2ccccc2-c2cc(F)ccc2F)C1 (stereo not given) |  | > 10% |  | 
COc1cccc(-c2ccccc2C=O)c1 |  | 91% |  | 
O=C(O)C1CCCN(CCN/N=C/c2ccccc2-c2ccccc2-c2ccccc2)C1 (stereo not given) |  | > 10% |  | 
Cc1ccccc1-c1ccccc1/C=N/NCCN1CCCC(C(=O)O)C1 (stereo not given) | 216 nM | < 5% | 1560 nM | 
